Assay type in all cases: functional, cell-based
Assay [1] has as its system MCF7. Kind of assay: Antiproliferative activity against human MCF7 cells after 72 hrs by MTT assay. The conditions noted are these: MCF7, 72 h. Summed up:
(§1)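 Log-phase cells seeded at 2 × 10⁴ cells/ml, 24 h at 37 °C in 5% CO₂, then exposed to compounds for 72 h at 37 °C. MTT (5 mg/ml) added for 4 h, medium discarded, formazan dissolved in DMSO, absorbance read at 570 nm. Each concentration in triplicate, experiment repeated three times. IC50 from dose-response curves of inhibition ratio versus untreated control.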

Assay [2] concerns HCT-116. In words: Antiproliferative activity against human HCT116 cells after 72 hrs by MTT assay. To be noted: HCT-116, 72 h. Summed up: as §1
Background: Tetrazolium assays rely on reduction of a dye to a coloured formazan, in cell work by metabolically active cells.

Assay [3] in a line: Antiproliferative activity against human Bel7402 cells after 72 hrs by MTT assay. To be noted: Bel-7402, 72 h. The method, boiled down: as §1

IC50 data for 22 molecules are collected here from ChEMBL document CHEMBL3259652, “Design and synthesis of novel 5,6-disubstituted pyridine-2,3-dione-3-thiosemicarbazone derivatives as potential anticancer agents” (Eur J Med Chem, 2014).

The term IC50 denotes the midpoint of a concentration-inhibition curve. Lower therefore signals greater potency.

As for `Cc1ccccc1NC1=C/C(=N/NC(N)=S)C(=O)N=C1Nc1ccccc1C`, the values for the IC50 in assay [1], in assay [2] and in assay [3] were 0.58 µM, 1.52 µM and 1.71 µM, respectively.

With `Cc1cccc(NC2=C/C(=N/NC(N)=S)C(=O)N=C2Nc2cccc(C)c2)c1`, the half-maximal inhibitory concentration (IC50) was found to be 0.15 µM in assay [1], 8.65 µM in assay [2] and 2.73 µM in assay [3].

As for `Cc1ccc(NC2=C/C(=N/NC(N)=S)C(=O)N=C2Nc2ccc(C)cc2)cc1`, the values for the IC50 in assay [1], in assay [2] and in assay [3] were 3.06 µM, 7.04 µM and 4.33 µM, respectively.

In the case of `NC(=S)N/N=C1/C=C(Nc2ccccc2Cl)C(Nc2ccccc2Cl)=NC1=O`, the concentration for half-maximal inhibition (IC50) in assay [1] is 3.49 µM; in assay [2], 3.54 µM; in assay [3], 3.42 µM.

For `NC(=S)N/N=C1/C=C(Nc2cccc(Cl)c2)C(Nc2cccc(Cl)c2)=NC1=O`, the IC50 is 0.63 µM in assay [1], 3.38 µM in assay [2] and 2.19 µM in assay [3].

For the molecule `NC(=S)N/N=C1/C=C(Nc2ccc(Cl)cc2)C(Nc2ccc(Cl)cc2)=NC1=O`, the values for the IC50 in assay [1], in assay [2] and in assay [3] were 1.37 µM, 0.19 µM and 0.82 µM, respectively.

With `COc1ccccc1NC1=C/C(=N/NC(N)=S)C(=O)N=C1Nc1ccccc1OC`, the figures for the concentration for half-maximal inhibition (IC50) in assay [1], in assay [2] and in assay [3] were 10.2 µM, 20.8 µM and 13.4 µM, respectively.

Regarding `COc1cccc(NC2=C/C(=N/NC(N)=S)C(=O)N=C2Nc2cccc(OC)c2)c1`, in assay [1], the concentration for half-maximal inhibition (IC50) was > 50 µM.

In the case of `COc1ccc(NC2=C/C(=N/NC(N)=S)C(=O)N=C2Nc2ccc(OC)cc2)cc1`, the IC50 in assay [1] was 10.4 µM; in assay [2] it was 22.4 µM; in assay [3] it was 17.8 µM.

In the case of `CCOc1ccc(NC2=C/C(=N/NC(N)=S)C(=O)N=C2Nc2ccc(OCC)cc2)cc1`, the IC50 was 13.7 µM in assay [1], 21.3 µM in assay [2] and 31 µM in assay [3].

For the molecule `NC(=S)N/N=C1/C=C(Nc2ccc(F)cc2)C(Nc2ccc(F)cc2)=NC1=O`, the IC50 is 1.12 µM in assay [1], 3.72 µM in assay [2] and 3.66 µM in assay [3].

As for `NC(=S)N/N=C1/C=C(Nc2ccc(Br)cc2)C(Nc2ccc(Br)cc2)=NC1=O`, the concentration for half-maximal inhibition (IC50) is 2.58 µM in assay [1], 2.15 µM in assay [2] and 5.84 µM in assay [3].

For `NC(=S)N/N=C1/C=C(Nc2cccc([N+](=O)[O-])c2)C(Nc2cccc([N+](=O)[O-])c2)=NC1=O`, the values for the IC50 in assay [1], in assay [2] and in assay [3] were 11.1 µM, 19.4 µM and 8.11 µM, respectively.

In the case of `NC(=S)N/N=C1/C=C(Nc2ccccc2)C(Nc2ccccc2)=NC1=O`, the figures for the IC50 in assay [1], in assay [2] and in assay [3] were 7.11 µM, 24.7 µM and 11.9 µM, respectively.

As to `Cc1ccccc1NC1=C/C(=N/N=C(\N)SCc2ccccc2)C(=O)N=C1Nc1ccccc1C`, the IC50 came to 16.3 µM in assay [1], 13.8 µM in assay [2] and 17.1 µM in assay [3].

Regarding `Cc1cccc(NC2=C/C(=N/N=C(\N)SCc3ccccc3)C(=O)N=C2Nc2cccc(C)c2)c1`, the values for the IC50 in assay [1], in assay [2] and in assay [3] were 9.34 µM, 12.8 µM and 8.72 µM, respectively.

For `Cc1ccc(NC2=C/C(=N/N=C(\N)SCc3ccccc3)C(=O)N=C2Nc2ccc(C)cc2)cc1`, the figures for the half-maximal inhibitory concentration (IC50) in assay [1], in assay [2] and in assay [3] were 13.4 µM, 8.27 µM and 7.68 µM, respectively.

As for `N/C(=N\N=C1\C=C(Nc2cccc(Cl)c2)C(Nc2cccc(Cl)c2)=NC1=O)SCc1ccccc1`, the 50% inhibitory concentration (IC50) in assay [1] was found to be 15.2 µM; in assay [2] it was 11.7 µM; in assay [3], 7.16 µM.

For `N/C(=N\N=C1\C=C(Nc2ccc(Cl)cc2)C(Nc2ccc(Cl)cc2)=NC1=O)SCc1ccccc1`, the IC50 in assay [1] amounted to 7.72 µM; in assay [2], 9.6 µM; in assay [3] it was 17.3 µM.

`N/C(=N\N=C1\C=C(Nc2ccc(F)cc2)C(Nc2ccc(F)cc2)=NC1=O)SCc1ccccc1`: the values for the 50% inhibitory concentration (IC50) in assay [1], in assay [2] and in assay [3] were 7.58 µM, 11.5 µM and 7.69 µM, respectively.

In the case of `COc1ccccc1NC1=C/C(=N/N=C(\N)SCc2ccccc2)C(=O)N=C1Nc1ccccc1OC`, the 50% inhibitory concentration (IC50) in assay [1] was determined as 8.34 µM; in assay [2], 14.5 µM; in assay [3] it was 13.1 µM.

Regarding `O=c1[nH]cc(F)c(=O)[nH]1` [FLUOROURACIL], the 50% inhibitory concentration (IC50) is 7.08 µM in assay [1], 10.5 µM in assay [2] and 11.1 µM in assay [3].
